Activity calls are given as the source filed them. The rule behind the calls is not given here.
Assays:
HL-60 [1] = assay: Induction of apoptosis in human HL60 cells assessed as incidence of condensed and fragmented chromatin at 30 uM incubated for 24 hrs by fluorescent microscopy; assay type: functional, cell-based
[2] = target: T1, MAP kinase p38 (Homo sapiens) (UniProt O15264+Q15759+Q16539+P53778); assay: Induction of p38MAPK phosphorylation in human HL60 cells after 4 hrs by Western blotting; assay type: cell-based; settings: HL-60
In short: (§1)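 HL-60 cells (1 × 10⁶/mL) treated with compound (10–30 µM) for various times. Where used, PD98059 (10 µM) was added 1 h beforehand. Lysates run on 10% SDS-PAGE and immunoblotted for phosphorylated ERK 1/2, JNK/SAPK or p38MAPK. Blots stripped and reprobed for the total kinase as loading control.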

HL-60 [3] = assay: Cell cycle arrest in human HL60 cells assessed as accumulation at G2/M phase at 30 uM incubated for 24 hrs by flow cytometry (reference value: 33.2 +/- 2.1%); assay type: functional
HL-60 [4] = assay: Induction of caspase activation in human HL60 cells assessed as increase in PARP cleavage at 30 uM incubated for 24 hrs by immunoblotting method; assay type: functional, cell-based
In short: (§2)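 HL-60 cells (1 × 10⁶/mL) exposed to compound, harvested at 24 h. Lysed in Tris-HCl pH 7.4/Triton X-100 buffer with phosphatase and protease inhibitors, 15 min at 4 °C. Equal protein run on SDS-PAGE (7.5% PARP, 12.5% caspases) and immunoblotted on PVDF. β-Actin used as loading control.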

HL-60 [5] = assay: Induction of procaspase-9 cleavage in human HL60 cells at 30 uM incubated for 24 hrs by immunoblotting method; assay type: functional, cell-based; in short: as §2
HL-60 [6] = assay: Cell cycle arrest in human HL60 cells assessed as accumulation at subG1 phase at 10 uM incubated for 24 hrs by flow cytometry (reference value: 2.3 +/- 0.5%); assay type: functional
PBMC = assay: Induction of MLL gene cleavage in human proliferating PBMCs at 30 uM incubated for 16 hrs by inverse PCR method; assay type: functional, cell-based
In short: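 Peripheral blood mononuclear cells exposed to 30 µM compound for 16 h. Genomic DNA digested with Xba I and circularised. Nested inverse PCR (MF1–MR1, then MF2–MR2). Wild-type MLL removed by Pvu II digestion before PCR to reveal rearrangement products.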

HL-60 [7] = assay: Induction of apoptosis in human HL60 cells assessed as hypodiploid cells level incubated for 24 hrs in presence of 2 uM p38MAPK inhibitor SB203580 by flow cytometry; assay type: functional, cell-based
In short: (§3)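 HL-60 cells preincubated 1 h with PD98059 (10 µM), SP600125 (10 µM) or SB203580 (2 µM), then treated with compound. Hypodiploid (apoptotic) cells quantified by flow cytometry of propidium iodide-stained nuclei. Three independent experiments, each in triplicate.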

HL-60 [8] = assay: Cytotoxicity against human HL60 cells after 72 hrs by MTT assay; assay type: functional, cell-based; settings: HL-60, 72 h
In short: (§4)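 MTT colorimetric assay on HL-60 and HL-60/MX1 cells (RPMI 1640, 10% heat-inactivated FBS), 72 h exposure, absorbance 570 nm. IC50 obtained graphically by curve fitting. Means ± S.E. of three independent experiments, each in triplicate.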

HL-60 [9] = assay: Induction of apoptosis in human HL60 cells assessed as hypodiploid cells level at 30 uM incubated for 24 hrs in presence of caspase-3 and -7 inhibitor z-DEVD-fmk by flow cytometry; assay type: functional, cell-based
In short: (§5)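 HL-60 cells given 30 µM compound for 24 h, alone or with z-VAD-fmk (100 µM), z-DEVD-fmk, z-IETD-fmk or z-LEHD-fmk (each 50 µM). Propidium iodide staining, hypodiploid cells quantified by flow cytometry. Three independent experiments, each in triplicate.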

HL-60 [10] = assay: Cell cycle arrest in human HL60 cells assessed as accumulation at G1 phase at 10 uM incubated for 24 hrs by flow cytometry (reference value: 48 +/- 1.6%); assay type: functional
HL-60 [11] = assay: Cell cycle arrest in human HL60 cells assessed as accumulation at G2/M phase at 10 uM incubated for 24 hrs by flow cytometry (reference value: 33.2 +/- 2.1%); assay type: functional
[12] = Cytotoxicity against human HL60/MX1 cells after 72 hrs by MTT assay; assay type: functional, cell-based; settings: HL60/MX1, 72 h; in short: as §4
[13] = target: T2, Mitogen-activated protein kinase; ERK1/ERK2 (Homo sapiens) (UniProt P27361+P28482); assay: Induction of ERK1/2 phosphorylation in human HL60 cells after 30 mins in presence of 10 uM MEK1/2 inhibitor PD98059 by Western blotting; assay type: cell-based; settings: HL-60; in short: as §1
T2 sequence (P27361 whole entry, looked up): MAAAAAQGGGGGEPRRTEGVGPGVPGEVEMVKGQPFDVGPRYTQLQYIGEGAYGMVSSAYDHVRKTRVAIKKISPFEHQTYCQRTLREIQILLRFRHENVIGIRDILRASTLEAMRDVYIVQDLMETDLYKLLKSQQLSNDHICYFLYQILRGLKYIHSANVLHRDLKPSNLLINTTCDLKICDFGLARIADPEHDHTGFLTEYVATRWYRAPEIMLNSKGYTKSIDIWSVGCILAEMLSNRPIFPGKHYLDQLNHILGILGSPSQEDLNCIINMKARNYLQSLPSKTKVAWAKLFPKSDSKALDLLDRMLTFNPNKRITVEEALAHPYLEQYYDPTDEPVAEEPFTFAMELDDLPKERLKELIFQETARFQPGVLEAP
T2 sequence (P28482 whole entry, looked up): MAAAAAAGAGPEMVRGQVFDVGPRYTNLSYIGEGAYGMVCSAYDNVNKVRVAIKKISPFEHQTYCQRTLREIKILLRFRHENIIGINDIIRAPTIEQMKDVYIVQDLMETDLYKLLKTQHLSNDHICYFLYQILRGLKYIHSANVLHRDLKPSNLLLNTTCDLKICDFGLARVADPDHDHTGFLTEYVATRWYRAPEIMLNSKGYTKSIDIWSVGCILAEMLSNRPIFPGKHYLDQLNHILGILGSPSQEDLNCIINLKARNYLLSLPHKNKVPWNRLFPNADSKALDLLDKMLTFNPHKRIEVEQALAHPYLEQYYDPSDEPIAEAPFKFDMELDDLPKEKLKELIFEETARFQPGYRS

[14] = target: T2, Mitogen-activated protein kinase; ERK1/ERK2 (Homo sapiens); assay: Induction of ERK1/2 phosphorylation in human HL60 cells after 6 hrs by Western blotting; assay type: cell-based; settings: HL-60; in short: as §1
HL-60 [15] = assay: Cytotoxicity against human HL60 cells at 100 uM after 72 hrs by MTT assay
HL-60 [16] = assay: Cell cycle arrest in human HL60 cells assessed as accumulation at subG1 phase at 30 uM incubated for 24 hrs by flow cytometry (reference value: 2.3 +/- 0.5%); assay type: functional
HL-60 [17] = assay: Induction of p21'Cip1 protein expression in human HL60 cells at 30 uM incubated for 24 hrs by Western blotting method; assay type: functional, cell-based; in short: as §2
HL-60 [18] = assay: Induction of procaspase-6 processing in human HL60 cells at 30 uM incubated for 24 hrs by immunoblotting method; assay type: functional, cell-based; in short: as §2
HL-60 [19] = assay: Induction of apoptosis in human HL60 cells assessed as hypodiploid cells level at 30 uM incubated for 24 hrs in presence of caspase inhibitor z-VAD-fmk by flow cytometry; assay type: functional, cell-based; in short: as §5
[20] = target: T3, c-Jun N-terminal kinase, JNK (Homo sapiens) (UniProt P45983+P53779+P45984); assay: Induction of JNK/SAPK phosphorylation in human HL60 cells after 30 mins by Western blotting; assay type: cell-based; settings: HL-60; in short: as §1
HL-60 [21] = assay: Induction of apoptosis in human HL60 cells assessed as hypodiploid cells level incubated for 24 hrs in presence of 10 uM JNK/SAPK inhibitor SP600125 by flow cytometry; assay type: functional, cell-based; in short: as §3
HL-60 [22] = assay: Induction of apoptosis in human HL60 cells assessed as hypodiploid cells level at 30 uM incubated for 24 hrs in presence of caspase-8 inhibitor z-IETD-fmk by flow cytometry; assay type: functional, cell-based; in short: as §5
HL-60 [23] = assay: Induction of cyclin D1 protein expression in human HL60 cells at 30 uM incubated for 24 hrs by Western blotting method; assay type: functional, cell-based; in short: as §2
HL-60 [24] = assay: Induction of Bid protein cleavage in human HL60 cells at 30 uM incubated for 24 hrs by Western blotting method; assay type: functional, cell-based; in short: as §2
HL-60 [25] = assay: Induction of apoptosis in human HL60 cells assessed as hypodiploid cells level at 30 uM incubated for 24 hrs in presence of caspase-9 inhibitor z-LEHD-fmk by flow cytometry; assay type: functional, cell-based; in short: as §5
HL-60 [26] = assay: Induction of procaspase-7 processing in human HL60 cells at 30 uM incubated for 24 hrs by immunoblotting method; assay type: functional, cell-based; in short: as §2
HL-60 [27] = assay: Cell cycle arrest in human HL60 cells assessed as accumulation at G1 phase at 30 uM incubated for 24 hrs by flow cytometry (reference value: 48 +/- 1.6%); assay type: functional
HL-60 [28] = assay: Increase in apoptosis in human HL60 cells assessed as hypodiploid cells level incubated for 24 hrs in presence of 10 uM MEK1/2 inhibitor PD98059 by flow cytometry (reference value: 15%); assay type: functional; in short: as §3
[29] = target: T3, c-Jun N-terminal kinase, JNK (Homo sapiens); assay: Induction of JNK/SAPK phosphorylation in human HL60 cells after 6 hrs by Western blotting; assay type: cell-based; settings: HL-60; in short: as §1
HL-60 [30] = assay: Cell cycle arrest in human HL60 cells assessed as accumulation at S phase at 10 uM incubated for 24 hrs by flow cytometry (reference value: 16.7 +/- 0.5%); assay type: functional
HL-60 [31] = assay: Induction of apoptosis in human HL60 cells assessed as changes in nuclear morphology at 30 uM incubated for 24 hrs by fluorescence microscopy (reference value: 4.9 +/- 1.0%)
HL-60 [32] = assay: Cell cycle arrest in human HL60 cells assessed as accumulation at S phase at 30 uM incubated for 24 hrs by flow cytometry (reference value: 16.7 +/- 0.5%); assay type: functional
HL-60 [33] = assay: Induction of DNA fragmentation in human HL60 cells at 30 uM incubated for 24 hrs by agarose gel electrophoresis; assay type: functional, cell-based
In short: (§6)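 HL-60 cells treated with the indicated concentrations. Genomic DNA extracted, run on agarose gel and visualised under UV after ethidium bromide staining, looking for internucleosomal fragmentation.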

[34] = Cytotoxicity against human proliferating PBMCs assessed as cell viability after 48 hrs at 30 uM by MTT assay; assay type: cell-based, PBMC; settings: read-out: Activity
In short: (§7)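 HL-60 cells, quiescent (fresh) PBMC and phytohemagglutinin-activated healthy human PBMC cultured 48 h over a concentration range of compound. Proliferation measured. Means ± SE of two independent experiments, each in triplicate.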

HL-60 [35] = assay: Cytotoxicity against human HL60 cells assessed as cell viability after 48 hrs at 30 uM by MTT assay; assay type: functional; settings: HL-60, 48 h, read-out: Activity; in short: as §7
HL-60 [36] = assay: Induction of cytochrome-c release in human HL60 cells at 30 uM incubated for 24 hrs by immunoblotting method; assay type: functional, cell-based
In short: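 HL-60 cells treated 24 h with 30 µM compound. Cytosolic extracts immunoblotted for cytochrome c released from mitochondria. β-Actin used as loading control.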

HL-60 [37] = assay: Induction of procaspase-3 processing in human HL60 cells at 30 uM incubated for 24 hrs by immunoblotting method; assay type: functional, cell-based; in short: as §2
HL-60 [38] = assay: Induction of DNA fragmentation in human HL60 cells at 10 uM incubated for 24 hrs by agarose gel electrophoresis; assay type: functional, cell-based; in short: as §6
HL-60 [39] = assay: Induction of procaspase-8 hydrolysis in human HL60 cells at 30 uM incubated for 24 hrs by immunoblotting method; assay type: functional, cell-based; in short: as §2
[40] = target: T1, MAP kinase p38 (Homo sapiens); assay: Induction of p38MAPK phosphorylation in human HL60 cells after 30 mins by Western blotting; assay type: cell-based; settings: HL-60; in short: as §1
[41] = target: T2, Mitogen-activated protein kinase; ERK1/ERK2 (Homo sapiens); assay: Induction of ERK1/2 phosphorylation in human HL60 cells after 30 mins by Western blotting; assay type: cell-based; settings: HL-60; in short: as §1

Question: Which Activity (HL-60 [1]) does the source give for `COC(=O)c1c(C)c(C)cc2c(=O)cc(-c3ccccc3C)oc12` here?
Answer: Active

Question: What about the Activity [2] of the same molecule?
Answer: inactive

Question: What about the Activity (HL-60 [3]) of the same molecule?
Answer: 11.8%

Question: What about the Activity (HL-60 [4]) of the same molecule?
Answer: Active

Question: And the Activity (HL-60 [5])?
Answer: Active

Question: And the Activity (HL-60 [6])?
Answer: 5.5%

Question: And the Activity (PBMC)?
Answer: Active

Question: What about the Activity (HL-60 [7]) of the same molecule?
Answer: Active

Question: And the IC50 (HL-60 [8])?
Answer: 10.1 µM

Question: What about the Activity (HL-60 [9]) of the same molecule?
Answer: inactive

Question: And the Activity (HL-60 [10])?
Answer: 53%

Question: And the Activity (HL-60 [11])?
Answer: 24.4%

Question: And the IC50 [12]?
Answer: 18.9 µM

Question: What about the Activity [13] of the same molecule?
Answer: inactive

Question: And the Activity [14]?
Answer: Active

Question: And the Activity (HL-60 [15])?
Answer: Active

Question: And the Activity (HL-60 [16])?
Answer: 28.5%

Question: And the Activity (HL-60 [17])?
Answer: Active

Question: And the Activity (HL-60 [18])?
Answer: Active

Question: And the Activity (HL-60 [19])?
Answer: inactive

Question: What about the Activity [20] of the same molecule?
Answer: Active

Question: And the Activity (HL-60 [21])?
Answer: Active

Question: What about the Activity (HL-60 [22]) of the same molecule?
Answer: inactive

Question: And the Activity (HL-60 [23])?
Answer: Active

Question: What about the Activity (HL-60 [24]) of the same molecule?
Answer: Active

Question: And the Activity (HL-60 [25])?
Answer: inactive

Question: What about the Activity (HL-60 [26]) of the same molecule?
Answer: Active

Question: And the Activity (HL-60 [27])?
Answer: 48.1%

Question: What about the Activity (HL-60 [28]) of the same molecule?
Answer: 25%

Question: And the Activity [29]?
Answer: Active

Question: And the Activity (HL-60 [30])?
Answer: 16.6%

Question: What about the Activity (HL-60 [31]) of the same molecule?
Answer: 26.9%

Question: And the Activity (HL-60 [32])?
Answer: 7.6%

Question: And the Activity (HL-60 [33])?
Answer: Active

Question: What about the viability at 48 h, 30 µM [34] of the same molecule?
Answer: 75%

Question: What about the viability at 30 µM (HL-60 [35]) of the same molecule?
Answer: 25%

Question: What about the Activity (HL-60 [36]) of the same molecule?
Answer: Active

Question: And the Activity (HL-60 [37])?
Answer: Active

Question: And the Activity (HL-60 [38])?
Answer: Active

Question: What about the Activity (HL-60 [39]) of the same molecule?
Answer: Active

Question: What about the Activity [40] of the same molecule?
Answer: Active

Question: And the Activity [41]?
Answer: Active

From ChEMBL document CHEMBL2169813, “Cell death triggered by synthetic flavonoids in human leukemia cells is amplified by the inhibition of extracellular signal-regulated kinase signaling” (Eur J Med Chem, 2012)
